# From the M2OR odorant receptor database
# Changes are numbered by the printed parent chain.
# Tests used:
# Details in all cases: stereoisomer not certain
# [1] = system: OR1A2 A108G K109N S155N
# Summary of the method: (§1)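 Assay methods differ from source to source, frequently being transient luciferase assays in mammalian cell lines. For each receptor–molecule pair, the label responsive (active) applies when the original authors judged the measured signal statistically different from baseline, and non-responsive (inactive) applies otherwise.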
# [2] = system: OR1A2 A108G K109N T154A S155N
# Summary of the method: as §1
# [3] = system: OR1A2 A108G K109N T154A
# Summary of the method: as §1
# [4] = system: OR1A2 A108G K109N
# Summary of the method: as §1
# [5] = system: OR1A2 A108G T154A S155N
# Summary of the method: as §1
# [6] = system: OR1A2 A108G
# Chain of OR1A2 A108G (as listed by the source, stated change not applied): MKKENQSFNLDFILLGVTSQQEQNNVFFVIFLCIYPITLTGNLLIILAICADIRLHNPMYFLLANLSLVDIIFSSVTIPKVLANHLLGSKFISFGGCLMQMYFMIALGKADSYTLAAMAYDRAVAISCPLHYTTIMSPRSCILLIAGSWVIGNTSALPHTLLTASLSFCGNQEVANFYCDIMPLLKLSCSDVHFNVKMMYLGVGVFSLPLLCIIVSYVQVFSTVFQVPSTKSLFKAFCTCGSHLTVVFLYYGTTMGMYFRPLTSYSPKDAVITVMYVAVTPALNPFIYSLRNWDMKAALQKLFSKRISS
# Summary of the method: as §1
# [7] = system: OR1A2 K109N T154A S155N
# Summary of the method: as §1
# [8] = system: OR1A2 K109N
# Chain of OR1A2 K109N (as listed by the source, stated change not applied): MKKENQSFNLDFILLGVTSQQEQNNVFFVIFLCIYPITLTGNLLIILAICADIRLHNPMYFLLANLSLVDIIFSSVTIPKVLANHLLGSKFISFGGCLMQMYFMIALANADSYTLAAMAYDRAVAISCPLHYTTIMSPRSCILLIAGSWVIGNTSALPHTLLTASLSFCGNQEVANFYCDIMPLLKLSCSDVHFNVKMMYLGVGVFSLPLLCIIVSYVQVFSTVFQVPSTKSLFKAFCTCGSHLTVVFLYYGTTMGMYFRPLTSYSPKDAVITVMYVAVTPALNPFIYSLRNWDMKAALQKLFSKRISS
# Summary of the method: as §1
# [9] = system: OR1A2 S155N
# Chain of OR1A2 S155N (as listed by the source, stated change not applied): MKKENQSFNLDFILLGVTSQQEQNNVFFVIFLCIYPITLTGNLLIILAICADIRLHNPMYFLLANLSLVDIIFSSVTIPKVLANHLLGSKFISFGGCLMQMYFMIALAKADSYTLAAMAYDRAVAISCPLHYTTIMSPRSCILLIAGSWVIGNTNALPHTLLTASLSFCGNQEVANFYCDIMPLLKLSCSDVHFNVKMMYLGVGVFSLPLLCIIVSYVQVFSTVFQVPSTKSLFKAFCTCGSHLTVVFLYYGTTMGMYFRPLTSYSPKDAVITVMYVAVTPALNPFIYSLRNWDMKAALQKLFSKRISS
# Summary of the method: as §1
# [10] = system: OR1A2 T154A S155N
# Summary of the method: as §1
# [11] = system: OR1A2 T154A
# Chain of OR1A2 T154A (as listed by the source, stated change not applied): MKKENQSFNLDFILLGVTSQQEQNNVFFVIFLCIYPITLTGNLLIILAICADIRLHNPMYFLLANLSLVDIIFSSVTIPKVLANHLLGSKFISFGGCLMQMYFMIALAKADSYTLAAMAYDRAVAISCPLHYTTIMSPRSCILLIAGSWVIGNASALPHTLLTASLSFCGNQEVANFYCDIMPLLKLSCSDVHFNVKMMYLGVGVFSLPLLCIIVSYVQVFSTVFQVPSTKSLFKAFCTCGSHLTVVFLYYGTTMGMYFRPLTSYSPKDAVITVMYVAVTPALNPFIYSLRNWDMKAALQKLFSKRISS
# Summary of the method: as §1
# [12] = system: OR1A2 T254V
# Chain of OR1A2 T254V (as listed by the source, stated change not applied): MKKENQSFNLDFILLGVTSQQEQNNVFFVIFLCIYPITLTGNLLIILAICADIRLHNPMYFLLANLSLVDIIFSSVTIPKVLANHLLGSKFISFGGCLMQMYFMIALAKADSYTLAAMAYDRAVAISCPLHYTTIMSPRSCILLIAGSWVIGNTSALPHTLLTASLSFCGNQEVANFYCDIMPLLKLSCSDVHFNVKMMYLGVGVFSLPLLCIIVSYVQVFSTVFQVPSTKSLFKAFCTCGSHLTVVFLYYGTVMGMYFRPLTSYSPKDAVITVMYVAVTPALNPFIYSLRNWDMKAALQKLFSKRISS
# Summary of the method: as §1
# [13] = system: OR1A2 V205I
# Chain of OR1A2 V205I (as listed by the source, stated change not applied): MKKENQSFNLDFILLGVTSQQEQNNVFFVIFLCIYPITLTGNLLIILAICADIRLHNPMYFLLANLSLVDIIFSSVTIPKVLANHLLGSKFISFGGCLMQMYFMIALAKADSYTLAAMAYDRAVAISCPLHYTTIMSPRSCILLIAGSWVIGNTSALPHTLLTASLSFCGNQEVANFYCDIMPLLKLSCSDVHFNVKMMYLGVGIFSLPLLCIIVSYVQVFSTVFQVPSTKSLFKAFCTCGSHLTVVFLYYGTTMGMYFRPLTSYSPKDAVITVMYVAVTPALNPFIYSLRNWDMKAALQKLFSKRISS
# Summary of the method: as §1
# [14] = system: OR1A2 V277T
# Chain of OR1A2 V277T (as listed by the source, stated change not applied): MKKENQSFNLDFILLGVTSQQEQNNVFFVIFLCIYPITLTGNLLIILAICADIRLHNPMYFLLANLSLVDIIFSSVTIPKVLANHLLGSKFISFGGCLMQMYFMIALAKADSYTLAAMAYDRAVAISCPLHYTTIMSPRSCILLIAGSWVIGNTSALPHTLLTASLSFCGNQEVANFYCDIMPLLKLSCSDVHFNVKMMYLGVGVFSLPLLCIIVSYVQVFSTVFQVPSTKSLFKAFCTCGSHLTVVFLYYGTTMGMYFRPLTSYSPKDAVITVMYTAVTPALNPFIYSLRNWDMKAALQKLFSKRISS
# Summary of the method: as §1
# [15] = target: T1, OR1D2 (Homo sapiens) (UniProt P34982)
# T1 sequence (whole entry): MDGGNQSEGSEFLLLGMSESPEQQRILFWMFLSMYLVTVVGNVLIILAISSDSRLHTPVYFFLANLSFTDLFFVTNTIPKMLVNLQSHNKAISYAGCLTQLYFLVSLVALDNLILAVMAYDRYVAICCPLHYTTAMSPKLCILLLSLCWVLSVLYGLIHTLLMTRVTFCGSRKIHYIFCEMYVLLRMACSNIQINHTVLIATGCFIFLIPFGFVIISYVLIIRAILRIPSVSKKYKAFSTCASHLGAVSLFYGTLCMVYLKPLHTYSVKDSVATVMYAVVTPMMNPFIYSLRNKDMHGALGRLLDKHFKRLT
# Summary of the method: as §1
# [16] = target: T2, OR1A2 (Homo sapiens) (UniProt Q9Y585)
# T2 sequence (whole entry): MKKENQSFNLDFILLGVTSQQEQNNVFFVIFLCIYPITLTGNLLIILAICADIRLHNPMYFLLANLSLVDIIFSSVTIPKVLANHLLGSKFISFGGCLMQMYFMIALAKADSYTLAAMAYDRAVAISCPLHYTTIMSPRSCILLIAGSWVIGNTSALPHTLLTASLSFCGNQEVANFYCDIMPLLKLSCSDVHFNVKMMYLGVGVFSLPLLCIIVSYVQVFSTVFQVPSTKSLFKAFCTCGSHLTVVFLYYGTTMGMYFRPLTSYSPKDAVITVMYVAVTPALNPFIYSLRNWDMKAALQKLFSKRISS
# Summary of the method: as §1
# [17] = system: T3, OR1A2 G256C W293C
# T3 sequence (whole entry): T2 sequence (whole entry) with G256C, W293C
# Summary of the method: as §1
# [18] = system: T4, OR1B1
# T4 sequence (whole entry): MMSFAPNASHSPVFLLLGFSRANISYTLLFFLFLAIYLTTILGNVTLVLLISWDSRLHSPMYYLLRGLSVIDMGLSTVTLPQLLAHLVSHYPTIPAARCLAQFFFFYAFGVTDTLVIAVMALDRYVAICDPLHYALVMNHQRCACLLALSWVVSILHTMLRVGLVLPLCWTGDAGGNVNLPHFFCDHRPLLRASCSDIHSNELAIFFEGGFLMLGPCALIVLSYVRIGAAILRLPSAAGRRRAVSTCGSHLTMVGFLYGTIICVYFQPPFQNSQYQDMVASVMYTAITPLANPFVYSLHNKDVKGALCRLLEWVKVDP
# Summary of the method: as §1
# [19] = target: T5, OR1C1 (Homo sapiens) (UniProt Q15619)
# T5 sequence (whole entry): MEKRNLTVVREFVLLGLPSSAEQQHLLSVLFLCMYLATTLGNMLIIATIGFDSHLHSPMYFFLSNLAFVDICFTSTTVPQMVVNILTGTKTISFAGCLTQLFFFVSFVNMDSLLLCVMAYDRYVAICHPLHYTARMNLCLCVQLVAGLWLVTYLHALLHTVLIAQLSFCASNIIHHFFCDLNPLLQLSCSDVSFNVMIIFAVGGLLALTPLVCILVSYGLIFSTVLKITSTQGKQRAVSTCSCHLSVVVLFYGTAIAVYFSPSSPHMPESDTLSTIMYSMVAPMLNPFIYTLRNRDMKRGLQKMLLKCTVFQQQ
# Summary of the method: as §1
# [20] = system: OR1D2
# Chain of OR1D2 (as listed by the source): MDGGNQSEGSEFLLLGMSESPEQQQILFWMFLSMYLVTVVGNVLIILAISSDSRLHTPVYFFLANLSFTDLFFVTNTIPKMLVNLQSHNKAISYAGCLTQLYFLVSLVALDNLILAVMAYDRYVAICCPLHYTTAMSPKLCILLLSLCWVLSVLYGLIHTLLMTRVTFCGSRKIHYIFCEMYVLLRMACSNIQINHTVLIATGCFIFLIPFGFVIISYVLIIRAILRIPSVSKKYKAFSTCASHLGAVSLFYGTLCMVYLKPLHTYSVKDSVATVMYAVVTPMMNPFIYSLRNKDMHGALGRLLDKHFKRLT
# Summary of the method: as §1
smiles,measurement,setting,value
CC(C)=CCCC(C)CCO (stereo not given),odorant receptor agonist call,[1],active
same,odorant receptor agonist call,[2],active
same,odorant receptor agonist call,[3],active
same,odorant receptor agonist call,[4],active
same,odorant receptor agonist call,[5],active
same,odorant receptor agonist call,[6],active
same,odorant receptor agonist call,[7],active
same,odorant receptor agonist call,[8],active
same,odorant receptor agonist call,[9],inactive
same,odorant receptor agonist call,[10],inactive
same,odorant receptor agonist call,[11],inactive
same,odorant receptor agonist call,[12],inactive
same,odorant receptor agonist call,[13],inactive
same,odorant receptor agonist call,[14],inactive
CCc1ccc(CC(C)(C)C=O)cc1,odorant receptor agonist call,[15],active
Cc1cnc(C)c(C)n1,odorant receptor agonist call,[16],inactive
same,odorant receptor agonist call,[17],inactive
same,odorant receptor agonist call,[18],inactive
same,odorant receptor agonist call,[19],inactive
same,odorant receptor agonist call,[15],inactive
CCCCCCC=CCCC=O,odorant receptor agonist call,[16],inactive
same,odorant receptor agonist call,[17],inactive
same,odorant receptor agonist call,[18],inactive
same,odorant receptor agonist call,[19],inactive
same,odorant receptor agonist call,[15],inactive
COc1ccc(CC(C)C=O)cc1 (stereo not given),odorant receptor agonist call,[15],active
O=c1ccc2ccccc2o1,odorant receptor agonist call,[19],active
O=C(O)CCc1ccccc1,odorant receptor agonist call,[15],inactive
CC(CO)CS (stereo not given),odorant receptor agonist call,[16],inactive
same,odorant receptor agonist call,[18],inactive
same,odorant receptor agonist call,[19],inactive
same,odorant receptor agonist call,[15],inactive
O=CCCCCc1ccccc1,odorant receptor agonist call,[15],inactive
CCCCCC(S)C(C)CO (stereo not given),odorant receptor agonist call,[16],inactive
same,odorant receptor agonist call,[18],inactive
same,odorant receptor agonist call,[19],inactive
same,odorant receptor agonist call,[15],inactive
CC(CCO)c1ccccc1 (stereo not given),odorant receptor agonist call,[15],inactive
CC1=C(O)C(=O)C(C)O1 (stereo not given),odorant receptor agonist call,[16],inactive
same,odorant receptor agonist call,[17],inactive
same,odorant receptor agonist call,[18],inactive
same,odorant receptor agonist call,[19],inactive
same,odorant receptor agonist call,[15],inactive
O=CCCc1ccccc1,odorant receptor agonist call,[15],active
CC1=NC(C)C(C)S1 (stereo not given),odorant receptor agonist call,[16],inactive
same,odorant receptor agonist call,[17],inactive
same,odorant receptor agonist call,[18],inactive
same,odorant receptor agonist call,[19],inactive
same,odorant receptor agonist call,[15],inactive
CC1CCCCCCCCCCCCC(=O)C1 (stereo not given),odorant receptor agonist call,[16],inactive
same,odorant receptor agonist call,[18],inactive
same,odorant receptor agonist call,[19],inactive
CCCCC(S)C(C)CO (stereo not given),odorant receptor agonist call,[16],active
same,odorant receptor agonist call,[18],inactive
same,odorant receptor agonist call,[19],inactive
same,odorant receptor agonist call,[15],inactive
CC(C=O)Cc1ccc(C(C)(C)C)cc1 (stereo not given),odorant receptor agonist call,[15],inactive
same,odorant receptor agonist call,[20],inactive
CCCC(S)CCOC(C)=O (stereo not given),odorant receptor agonist call,[16],inactive
same,odorant receptor agonist call,[17],inactive
same,odorant receptor agonist call,[18],inactive
same,odorant receptor agonist call,[19],inactive
same,odorant receptor agonist call,[15],inactive
CC(C=O)Cc1ccc(C(C)C)cc1 (stereo not given),odorant receptor agonist call,[15],active
CCC(S)C(C)CO (stereo not given),odorant receptor agonist call,[16],inactive
same,odorant receptor agonist call,[18],inactive
same,odorant receptor agonist call,[19],inactive
same,odorant receptor agonist call,[15],inactive
CCCCCC(=O)C(C)C(C)=O (stereo not given),odorant receptor agonist call,[16],inactive
same,odorant receptor agonist call,[18],inactive
same,odorant receptor agonist call,[19],inactive
same,odorant receptor agonist call,[15],inactive
CC=Cc1ccc(OC)cc1,odorant receptor agonist call,[15],inactive
CC(C)(C)c1ccc(OCC=O)cc1,odorant receptor agonist call,[15],active
CCC1OC(=O)C(O)=C1C (stereo not given),odorant receptor agonist call,[16],inactive
same,odorant receptor agonist call,[17],inactive
same,odorant receptor agonist call,[18],inactive
same,odorant receptor agonist call,[19],inactive
same,odorant receptor agonist call,[15],inactive
CC(C)c1ccccc1,odorant receptor agonist call,[15],inactive
CC1=C(O)C(=O)OC1C (stereo not given),odorant receptor agonist call,[16],inactive
same,odorant receptor agonist call,[17],inactive
same,odorant receptor agonist call,[18],inactive
same,odorant receptor agonist call,[19],inactive
same,odorant receptor agonist call,[15],inactive
CC(=O)c1c(C)c([N+](=O)[O-])c(C(C)(C)C)c([N+](=O)[O-])c1C,odorant receptor agonist call,[16],inactive
same,odorant receptor agonist call,[18],inactive
same,odorant receptor agonist call,[19],inactive
O=CCCCc1ccccc1,odorant receptor agonist call,[15],active
CC(CC=O)c1ccccc1 (stereo not given),odorant receptor agonist call,[15],active
CCC1OC(C)=C(O)C1=O (stereo not given),odorant receptor agonist call,[16],inactive
same,odorant receptor agonist call,[17],inactive
same,odorant receptor agonist call,[18],inactive
same,odorant receptor agonist call,[19],inactive
same,odorant receptor agonist call,[15],inactive
